From publication PMC9292215 (Clinical Pharmacology and Therapeutics, 2021)

Key:
anandamide (AEA) = test: Plasma anandamide; type: in vivo, human; conditions: for AEA AUC0–24: Day 1; for AEA AUC0–τ: Day 10
Procedure, shortened: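 In a double-blind, placebo-controlled multiple-dose part, healthy adult men and women in groups of eight (six active, two placebo) took oral test compound once daily for 10 days. They fasted at least 8 h before and 1 h after dosing. Plasma anandamide AUCs were taken on Days 1 and 10, with a Day 10/Day 1 ratio. Data are mean (CV%); tmax is median (range).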

FAAH = target: T1, FAAH (Homo sapiens, UniProt O00519); test: Leukocyte FAAH activity in participants; type: in vivo
T1 sequence (O00519 1-579): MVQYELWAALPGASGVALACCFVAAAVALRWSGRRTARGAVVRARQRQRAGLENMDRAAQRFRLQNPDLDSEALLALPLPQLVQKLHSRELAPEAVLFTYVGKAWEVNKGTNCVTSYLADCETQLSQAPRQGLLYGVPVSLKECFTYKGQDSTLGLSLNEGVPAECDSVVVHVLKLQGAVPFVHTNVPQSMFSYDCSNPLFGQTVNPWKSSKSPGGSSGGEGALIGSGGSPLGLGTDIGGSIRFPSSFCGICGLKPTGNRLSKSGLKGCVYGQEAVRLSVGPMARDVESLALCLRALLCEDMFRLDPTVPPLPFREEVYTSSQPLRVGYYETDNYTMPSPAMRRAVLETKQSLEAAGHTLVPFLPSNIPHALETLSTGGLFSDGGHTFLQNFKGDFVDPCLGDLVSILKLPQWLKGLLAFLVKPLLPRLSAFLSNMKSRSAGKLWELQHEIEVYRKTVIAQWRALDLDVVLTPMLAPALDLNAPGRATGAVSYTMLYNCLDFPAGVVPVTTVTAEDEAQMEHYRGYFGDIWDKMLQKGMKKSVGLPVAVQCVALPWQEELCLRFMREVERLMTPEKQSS
Procedure, shortened: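 Healthy men and women aged 18–55 years (BMI 19–30 kg/m²) took single oral capsule doses of test compound (0.25–100 mg) or matching placebo in a double-blind design. They fasted at least 8 h before and 1 h after dosing. Leukocyte FAAH activity was followed after dosing and expressed as percent inhibition, judged by visual inspection. Values are means of six participants per group.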

CN(C(=O)n1cnc(-c2ccc[n+]([O-])c2)c1)C1CCCCC1 [BIA 10-2474, 3-(1-(cyclohexyl(methyl)carbamoyl)-1H-imidazol-4-yl)pyridine 1-oxide]
AEA Ratio (AUCD10/D1) (anandamide (AEA); 2.5 mg once daily): 1.27
AEA AUC0–24 (anandamide (AEA); 2.5 mg once daily): 42.8 (17.1) ng⋅hour/mL
AEA AUC0–τ (anandamide (AEA); 2.5 mg once daily): 54.2 (9.41) ng⋅hour/mL
AEA Ratio (AUCD10/D1) (anandamide (AEA); 5 mg once daily): 1.25
AEA AUC0–24 (anandamide (AEA); 5 mg once daily): 44.9 (23.4) ng⋅hour/mL
AEA AUC0–τ (anandamide (AEA); 5 mg once daily): 56.3 (17.7) ng⋅hour/mL
AEA Ratio (AUCD10/D1) (anandamide (AEA); 10 mg once daily): 1.16
AEA AUC0–24 (anandamide (AEA); 10 mg once daily): 52.2 (19.3) ng⋅hour/mL
AEA AUC0–τ (anandamide (AEA); 10 mg once daily): 60.8 (17.9) ng⋅hour/mL
AEA Ratio (AUCD10/D1) (anandamide (AEA); 20 mg once daily): 1.22
AEA AUC0–24 (anandamide (AEA); 20 mg once daily): 51.2 (19.6) ng⋅hour/mL
AEA AUC0–τ (anandamide (AEA); 20 mg once daily): 62.8 (21.7) ng⋅hour/mL
BIA 10-2474 plasma exposure giving relevant AEA increases (anandamide (AEA); achieved with 10 mg/day): around 1,500 ng⋅h/mL
AEA AUC0–t (anandamide (AEA); single dose 0.25 mg): 27.5 (34.1) ng⋅hour/mL
AEA AUC0–t (anandamide (AEA); single dose 1.25 mg): 68.0 (13.1) ng⋅hour/mL
AEA AUC0–t (anandamide (AEA); single dose 2.5 mg): 101 (17.2) ng⋅hour/mL
AEA AUC0–t (anandamide (AEA); single dose 5 mg): 109 (11.2) ng⋅hour/mL
AEA AUC0–t (anandamide (AEA); single dose 10 mg): 137 (8.92) ng⋅hour/mL
AEA AUC0–t (anandamide (AEA); single dose 20 mg): 149 (6.20) ng⋅hour/mL
AEA AUC0–t (anandamide (AEA); single dose 40 mg): 160 (26.42) ng⋅hour/mL
AEA AUC0–t (anandamide (AEA); single dose 100 mg): 188 (22.4) ng⋅hour/mL
increase in plasma AEA AUC compared with placebo (anandamide (AEA); single dose 100 mg): 12.5 fold
return of AEA to baseline (anandamide (AEA); single doses): > 72 hours post dose
apparent maximum FAAH inhibition (FAAH; 5 mg and above, visual inspection): > 97%
duration of FAAH inhibition by more than 90% (FAAH; doses above 2.5 mg): at least 72 hours
FAAH activity inhibited (FAAH; doses above 2.5 mg, for at least 72 hours): more than 90%
FAAH inhibition (FAAH; single dose 0.25 mg, visual inspection): more than 50%
